Source: PubChem (The Scripps Research Institute Molecular Screening Center)
Most compounds without a hit are left out; they make up all but 1.9% or so of the library.
PP1 inh – PP1-alpha (human) inhibition in PP5 counter-screen; hit rate 0.9% among 320,000; AID 2235; P62136; inhibition, % at 6.7 µM; purified PP1alpha, OMFP fluorescence;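 active = inhibition above the mean inhibition of all tested compounds plus 3 SD, computed separately for each screening campaign, cut at about 15% in these data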
Target sequence (P62136 whole entry, looked up): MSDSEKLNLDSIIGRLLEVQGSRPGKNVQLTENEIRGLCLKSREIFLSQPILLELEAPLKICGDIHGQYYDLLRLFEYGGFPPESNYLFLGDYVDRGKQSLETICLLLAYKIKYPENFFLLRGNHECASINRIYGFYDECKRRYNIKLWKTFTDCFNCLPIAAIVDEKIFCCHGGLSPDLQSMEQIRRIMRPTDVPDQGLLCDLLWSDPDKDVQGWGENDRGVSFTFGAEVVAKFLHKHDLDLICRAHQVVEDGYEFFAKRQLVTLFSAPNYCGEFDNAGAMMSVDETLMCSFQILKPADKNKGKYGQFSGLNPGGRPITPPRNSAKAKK
HCV NS3 hel inh – blocks Hepatitis C virus NS3 helicase unwinding; NS3 helicase DNA unwinding, Cy5 molecular beacon fluorescence; inhibition, % at 10.9 µM; hit rate 0.56% among 290,000; AID 1800;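 active = inhibition above the mean of all tested compounds plus 3 SD, set per campaign, cut at about 35% in these data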;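 also: 0% = DMSO wells and 100% = thioflavine S control wells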
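Control set: DMSO versus 110 µM thioflavine S; Material: NS3 helicase fragment of HCV; Measured by: Cy5 fluorescence at 0 and 60 min, beacon hairpin quenching; Read-out basis: percent inhibition from t60/t0 fluorescence ratio; Times: reaction time 60 min, 25 °C; Repeats: single replicate; Compound dosing: single dose, 10.9 µM nominal final, DMSO 0.8% final.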
EBNA-1 inhibitor – blocks EBNA-1 binding to DNA. hit rate 0.34% among 300,000. EBNA-1 DNA binding, fluorescence polarization. inhibition, % at 14.8 µM. AID 1950; in the data active = inhibition above about 28%
HCV core dimer – blocks dimerization of HCV core protein; hit rate 0.33% among 300,000; AID 1899; TR-FRET GST/Flag-core106 dimerization, 1536-well; inhibition, % at 5 µM;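 active = inhibition above the mean of all tested compounds plus 3 SD, set per screening campaign, cut at about 45% in these data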
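Assay system: tagged HCV core106 pair (GST and Flag); medium: KF-containing HEPES buffer, pH 7.45, DTT, CHAPS, BSA; also added: Eu donor and XL665 acceptor anti-tag antibodies; dosing: 5 µM single dose; timing: compound-protein-antibody incubation 4 h at 22.5 °C; signal: TR-FRET 671 and 617 nm emission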
ZTA DNA inh – ZTA (EBV) inhibition in EBNA-1 counter-screen; P03206; ZTA-DNA binding, fluorescence polarization; inhibition, % at 11 µM; hit rate 0.15% among 320,000; in the data active = inhibition above about 33%
Target sequence (P03206 whole entry, looked up): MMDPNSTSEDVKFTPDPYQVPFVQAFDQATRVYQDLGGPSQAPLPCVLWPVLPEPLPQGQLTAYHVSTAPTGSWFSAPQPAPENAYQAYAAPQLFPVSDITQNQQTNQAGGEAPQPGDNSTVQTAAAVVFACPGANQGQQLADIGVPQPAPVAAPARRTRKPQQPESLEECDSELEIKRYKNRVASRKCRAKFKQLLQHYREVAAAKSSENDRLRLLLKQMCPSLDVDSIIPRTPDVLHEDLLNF
NS3 hel confirm – confirmation of Hepatitis C virus NS3 helicase inhibitors. inhibition, % at 10.9 µM. shares compounds with HCV NS3 hel inh. hit rate 31% among 1,600. NS3 helicase DNA unwinding, Cy5 molecular beacon fluorescence;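 active = inhibition above the mean of all tested compounds plus 3 SD, cutoff set per campaign, cut at about 36% in these data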
DNA FID counter – intercalator displacement, NS3 helicase counter-screen; shares compounds with HCV NS3 hel inh; hit rate 4% among 1,600; inhibition, % at 7.9 µM; AID 1945; DNA fluorescent intercalator displacement, fluorescence; in the data active = inhibition above about 37%;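 also: 0% = vehicle and 100% = reference compound; higher means more displacement of ethidium bromide from the DNA hairpin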
Numbers without * were called inactive; nt = not tested or not shown.

SMILES	PP1 inh	HCV NS3 hel inh	EBNA-1 inhibitor	HCV core dimer	ZTA DNA inh	NS3 hel confirm	DNA FID counter
COc1cc(/C=C2/C(=O)NN(c3ccc(Cl)cc3)C2=O)cc(Br)c1O	2	23	-11	-6	12	nt	nt
CCOc1ccc(-n2ccc(=O)c(C(=O)Nc3ccc(S(=O)(=O)Nc4nccs4)cc3)n2)cc1	7	37*	1	13	-6	-19	-2
COc1ccc(C(=O)CCC(=O)N2CCN(c3ccc([N+](=O)[O-])cc3)CC2)cc1	16*	-1	-15	3	4	nt	nt
CCCCNC(=O)C1CCC(CNc2nc(=S)[nH]c3ccccc23)CC1 (stereo not given)	-4	0	3	2	6	nt	nt
COc1ccccc1CN1CC(C(=O)N(C)CCc2nc3ccc(F)cc3[nH]2)CCC1=O (stereo not given)	-3	2	0	11	1	nt	nt
O=C(NCCc1cccs1)C12CN(Cc3ccccc3)CC1C(c1cccc([N+](=O)[O-])c1)=NO2 (stereo not given)	8	56*	-6	18	0	2	-21
CN1C(=O)C(Cl)(Cl)C(=O)c2ccccc21	nt	53*	nt	nt	nt	-15	3
O=C(C(Cc1ccccc1)n1cccc1)N1CCN(Cc2ccccc2)CC1 (stereo not given)	6	42*	-6	11	-6	-9	14
CCCCn1c(N)c(N(CC)C(=O)c2ccc(Cl)c(Cl)c2)c(=O)[nH]c1=O	1	-14	12	0	7	nt	nt
CCN(C(=O)COC(=O)C1CCN(S(=O)(=O)c2ccc(C)c(C)c2)CC1)C1CCCCC1	3	nt	nt	nt	-11	nt	nt
CC(=O)NC(c1ccc(C(C)C)cc1)c1ccc2cccnc2c1O (stereo not given)	13	25	0	6	7	nt	nt
CCCCNc1c(-c2ccc(-c3ccc(C(C)=O)cc3)c(OC)c2)nc2cnccn12	17*	nt	4	13	0	nt	nt
CC(=C\c1ccccc1)/C=C1/SC(=S)N(CCC(=O)Nc2ccccn2)C1=O	-12	15	-3	31	-12	nt	nt
CCOC(=O)C1=C(C)NC(C)=C(C(=O)OC)C1c1ccco1 (stereo not given)	-2	37*	-5	-3	7	-5	10
Cc1ccc(/C=C2/SC(=O)NC2=S)o1	nt	53*	nt	nt	nt	38*	17
CC(=O)C(C(C)=O)c1c(Cl)c(O)c(O)c2c(C(=O)c3ccccc3)coc12	2	38*	-17	2	-3	-10	3
CCOC(=O)N1CCN(Cc2nc3cc(NC(=O)CC(C)C)ccc3n2CC)CC1	-5	-7	-3	6	5	nt	nt
Cc1cc(O)c(C(=O)/C=C/c2ccccc2)c(=O)o1	nt	43*	nt	nt	nt	-11	2
O=C(N/N=C/c1cc([N+](=O)[O-])ccc1O)c1cccc2ccccc12	6	40*	-2	4	-3	-25	3
CCOc1ccc(C(C)=O)cc1CN1c2ccc(S(N)(=O)=O)cc2CC1C (stereo not given)	7	-10	-1	15	1	nt	nt
CCOC(=O)c1nn(-c2ccc(F)cc2)c(=O)cc1OCC(=O)Nc1ccc(OCC)cc1	0	nt	7	3	13	nt	nt
CC1(c2nnc(-c3ccncc3)o2)CC(c2ccc(F)cc2)=NO1 (stereo not given)	1	nt	1	1	-5	nt	nt
O=C1Cc2ccccc2C(=O)N1c1cccc(Cl)c1	4	37*	-4	-5	-6	-19	19
O=C(OCc1cc(=O)n2c(n1)sc1ccccc12)c1ccc(O)cc1O	6	36*	15	42	-11	30	1
CCc1cc2cc3c(cc2nc1SCC(=O)Nc1c[nH]c(=O)[nH]c1=O)OCO3	1	41*	-14	-12	-37	-3	2
SMILES	PP1 inh	HCV NS3 hel inh	EBNA-1 inhibitor	HCV core dimer	ZTA DNA inh	NS3 hel confirm	DNA FID counter
CCc1ccccc1NC(=O)C1CCN(C(=O)N2CCOc3ccccc32)CC1	-2	10	-13	5	9	nt	nt
CC(C)(C)c1ccc(OCCn2nc(C(=O)O)c3ccccc3c2=O)cc1	7	-21	9	10	6	nt	nt
O=C1CSC(=S)N1/N=C/C=C/c1ccccc1	0	39*	4	53*	-4	7	10
COc1ccc(C(=O)CSc2ccc(-c3ccccc3)nn2)cc1	3	3	3	10	-4	nt	nt
CC(=O)c1sc2ccccc2c1OC(=O)c1ccco1	-1	45*	-1	-9	-18	4	4
Cn1c(=O)c([N+](=O)[O-])c(N2CCN(Cc3ccc4c(c3)OCO4)CC2)c2ccccc21	1	-4	3	4	9	nt	nt
Cc1ccc(CNC(=O)CS(=O)(=O)Cc2nc(-c3ccc(C)cc3)oc2C)cc1	-5	41*	-3	-6	-5	-6	-17
Cc1ccc(NC(=O)CSc2nnc(N)s2)cc1S(=O)(=O)N1CCOCC1	-6	nt	5	3	3	nt	nt
CCOc1ccc(S(=O)(=O)N2CCC(C(=O)NCCc3ccc(OC)c(OC)c3)CC2)cc1	0	7	1	-2	-8	nt	nt
CCOc1ccc(NC(=O)c2cn(-c3ccc(OCC)cc3)c(=O)c3cc(OC)c(OC)cc23)cc1	-5	-11	-15	17	-8	nt	nt
NC(=O)c1nc(-c2ccco2)nc2c1[nH]c(=O)n2-c1ccc(Cl)c(Cl)c1	7	15	10	4	-1	nt	nt
Cc1ccc(/C(O)=C2\C(=O)C(=O)N(c3cc(C)on3)C2c2cccc(Br)c2)cc1 (stereo not given)	5	23	-6	7	3	nt	nt
Cc1cc(C)c(C#N)c(N2CCCC(C(N)=O)C2)n1 (stereo not given)	-2	0	-9	-1	-4	nt	nt
COc1ccccc1-c1ccc(/C=C2/C=C(C)OC2=O)o1	1	15	7	13	2	nt	nt
Cc1c(Br)cc(C(=O)NCc2ccco2)c(C)c1C	4	18	3	48*	-14	nt	nt
O=C(NCCOc1ccc(Cl)cc1)C1CC(=O)N(c2ccc3c(c2)OCCO3)C1 (stereo not given)	-1	nt	nt	nt	-6	nt	nt
CC(C)CC(C(=O)NC(C)(C)C)N(Cc1ccccc1Cl)C(=O)c1snc(C(N)=O)c1N (stereo not given)	nt	-23	nt	nt	nt	nt	nt
COC(=O)c1ccc(S(=O)(=O)NCc2ccccn2)n1C	-5	-6	-4	-1	-1	nt	nt
Cc1nnc(SCC2=C(C(=O)O)N3C(=O)C(NC(=O)Cn4nc(C(F)F)cc4C)C3SC2)s1 (stereo not given)	0	18	1	0	26	nt	nt
CCn1cc(C(=O)NCCC(C)C)c(=O)c2cc(F)c(N3CCN(C(=O)c4ccco4)CC3)cc21	1	-11	-11	-4	10	nt	nt
COC(=O)CCCC(=O)NC1CCCc2c1cnn2-c1ccc(F)cc1F (stereo not given)	-1	3	-3	6	22	nt	nt
